Results taken from ChEMBL document CHEMBL4038284, “Synthesis of novel quinoline-based 4,5-dihydro-1H-pyrazoles as potential anticancer, antifungal, antibacterial and antiprotozoal agents” (Eur J Med Chem, 2017).
In brackets after ≈: the same amount, converted by molar mass.

Columns and labels:
Candida albicans [1] = assay: Growth inhibition of Candida albicans ATCC 10231 at 15.62 ug/ml incubated for 48 hrs under dark condition by broth microdilution method relative to control; format: functional; details: ATCC 10231, 48 h, read-out: GI
Method in brief: (§1)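 CLSI M27-A3 broth microdilution in RPMI-1640, DMSO ≤1%. Inoculum 1-5 × 10^3 CFU/mL. Incubated 48 h at 30 °C, dark. % inhibition = 100 − (OD405 test − sterility control)/(OD405 growth control − sterility control), with growth and sterility control wells. Triplicate.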

Cryptococcus neoformans [2] = assay: Antifungal activity against Cryptococcus neoformans ATCC 32264 incubated for 48 hrs under dark condition by broth microdilution method; format: functional; details: ATCC 32264, 48 h
Method in brief: (§2)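 CLSI M27-A3 broth microdilution in RPMI-1640, DMSO ≤1%, compounds at 250-0.98 µg/mL final. Inoculum 1-5 × 10^3 CFU/mL. Incubated 48 h at 30 °C in a moist dark chamber, read at OD405. MIC80 and MIC50 taken from % inhibition dose-response curves (mean ± SEM, triplicate). Amphotericin B was the positive control.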

Staphylococcus aureus [3] = assay: Antibacterial activity against vancomycin-intermediate Staphylococcus aureus after 24 hrs by resazurin dye based microdilution assay; format: functional
Method in brief: (§3)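 MIC taken as the lowest concentration giving visible inhibition and/or by resazurin (1 mg/mL). Gentamicin was the control. Run in duplicate, repeated at least three times.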

Candida albicans [4] = assay: Growth inhibition of Candida albicans ATCC 10231 at 3.4 ug/ml incubated for 48 hrs under dark condition by broth microdilution method relative to control; format: functional; details: ATCC 10231, 48 h, read-out: GI
Cryptococcus neoformans [5] = assay: Growth inhibition of Cryptococcus neoformans ATCC 32264 at 31.25 ug/ml incubated for 48 hrs under dark condition by broth microdilution method relative to control; format: functional; details: ATCC 32264, 48 h, read-out: GI; method in brief: as §1
Plasmodium falciparum = assay: Antiplasmodial activity against chloroquine-sensitive Plasmodium falciparum 3D7 assessed as reduction in parasitic LDH activity after 48 hrs by Malstat reagent based […] method; format: functional; details: 3D7, 48 h
Method in brief: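 Unsynchronized P. falciparum 3D7 at 0.5% parasitemia and 1% hematocrit in RPMI with 3% Albumax II. Exposed to 100, 25, 6.25 and 1.56 µg/mL for 48 h at 37 °C under 90% N2/5% CO2/5% O2. After three freeze-thaw cycles, LDH measured with Malstat and NBT/PES, 1 h in the dark, read at 650 nm. IC50 by Probit; triplicate, ≥2 experiments.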

Pseudomonas aeruginosa = assay: Antibacterial activity against Pseudomonas aeruginosa ATCC 27853 after 24 hrs by resazurin dye based microdilution assay; format: functional; details: ATCC 27853, 24 h; method in brief: as §3
Candida albicans [6] = assay: Growth inhibition of Candida albicans ATCC 10231 at 62.5 ug/ml incubated for 48 hrs under dark condition by broth microdilution method relative to control; format: functional; details: ATCC 10231, 48 h, read-out: GI; method in brief: as §1
Candida albicans [7] = assay: Growth inhibition of Candida albicans ATCC 10231 at 31.25 ug/ml incubated for 48 hrs under dark condition by broth microdilution method relative to control; format: functional; details: ATCC 10231, 48 h, read-out: GI; method in brief: as §1
Candida albicans [8] = assay: Growth inhibition of Candida albicans ATCC 10231 at 250 ug/ml incubated for 48 hrs under dark condition by broth microdilution method relative to control; format: functional; details: ATCC 10231, 48 h, read-out: GI; method in brief: as §1
Candida albicans [9] = assay: Growth inhibition of Candida albicans ATCC 10231 at 125 ug/ml incubated for 48 hrs under dark condition by broth microdilution method relative to control; format: functional; details: ATCC 10231, 48 h, read-out: GI; method in brief: as §1
U-937 = assay: Cytotoxicity against human U937 cells after 72 hrs by MTT assay; format: cell-based; details: u-937, 72 h
Method in brief: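 Exponentially growing U-937 at 1 × 10^5 cells/mL in RPMI-1640 with 10% FBS were exposed to 200, 50, 12.5 and 3.125 µg/mL for 72 h at 37 °C, 5% CO2. MTT for 3 h, stopped with isopropanol/SDS, formazan read at 570 nm, blank-corrected. LC50 by Probit from % viability against untreated cells. Triplicate, at least two independent experiments.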

Klebsiella pneumoniae [10] = assay: Antibacterial activity against carbapenemase positive Klebsiella pneumoniae BAA 1705 after 24 hrs by resazurin dye based microdilution assay; format: functional; details: BAA 1705, 24 h; method in brief: as §3
Cryptococcus neoformans [11] = assay: Growth inhibition of Cryptococcus neoformans ATCC 32264 at 250 ug/ml incubated for 48 hrs under dark condition by broth microdilution method relative to control; format: functional; details: ATCC 32264, 48 h, read-out: GI; method in brief: as §1
Cryptococcus neoformans [12] = assay: Growth inhibition of Cryptococcus neoformans ATCC 32264 at 7.8 ug/ml incubated for 48 hrs under dark condition by broth microdilution method relative to control; format: functional; details: ATCC 32264, 48 h, read-out: GI; method in brief: as §1
Leishmania panamensis = assay: Antileshmanial activity against EpiR/GFP fused Leishmania panamensis MHOM/CO/87/UA140 intracellular amastigotes infected in human […] cells after 72 hrs by flow cytometric method; format: functional, cell-based; details: MHOM/CO/87/UA140, 72 h
Method in brief: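 PMA-treated U-937 cells (3 × 10^5 cells/mL) infected with stationary-phase GFP L. panamensis promastigotes (15:1), 3 h at 34 °C, then washed. After 24 h, compounds added at 50, 12.5, 3.125 and 0.78 µg/mL for 72 h at 37 °C. EC50 by Probit; triplicate, two experiments.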

Candida albicans [13] = assay: Growth inhibition of Candida albicans ATCC 10231 at 7.8 ug/ml incubated for 48 hrs under dark condition by broth microdilution method relative to control; format: functional; details: ATCC 10231, 48 h, read-out: GI; method in brief: as §1
Staphylococcus aureus [14] = assay: Antibacterial activity against methicillin-sensitive Staphylococcus aureus ATCC 25923 after 24 hrs by resazurin dye based microdilution assay; format: functional; details: ATCC 25923, 24 h; method in brief: as §3
Cryptococcus neoformans [15] = assay: Growth inhibition of Cryptococcus neoformans ATCC 32264 at 62.5 ug/ml incubated for 48 hrs under dark condition by broth microdilution method relative to control; format: functional; details: ATCC 32264, 48 h, read-out: GI; method in brief: as §1
Cryptococcus neoformans [16] = assay: Growth inhibition of Cryptococcus neoformans ATCC 32264 at 125 ug/ml incubated for 48 hrs under dark condition by broth microdilution method relative to control; format: functional; details: ATCC 32264, 48 h, read-out: GI; method in brief: as §1
Candida albicans [17] = assay: Antifungal activity against Candida albicans ATCC 10231 incubated for 48 hrs under dark condition by broth microdilution method; format: functional; details: ATCC 10231, 48 h; method in brief: as §2
Neisseria gonorrhoeae = assay: Antibacterial activity against beta lactamase positive Neisseria gonorrhoeae ATCC 31426 by oxidase test; format: functional
Method in brief: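 Agar dilution MIC on GC agar with 1% isovitalex containing increasing compound concentrations. Plates inoculated with about 1×10^4 CFU (5 µL). MIC is the lowest concentration that inhibited growth, with growth confirmed by oxidase test. Run in duplicate, repeated at least three times.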

Klebsiella pneumoniae [18] = assay: Antibacterial activity against ESBL positive Klebsiella pneumoniae ATCC 700603 after 24 hrs by resazurin dye based microdilution assay; format: functional; details: Klebsiella pneumoniae, 700603, 24 h; method in brief: as §3
Cryptococcus neoformans [19] = assay: Growth inhibition of Cryptococcus neoformans ATCC 32264 at 3.4 ug/ml incubated for 48 hrs under dark condition by broth microdilution method relative to control; format: functional; details: ATCC 32264, 48 h, read-out: GI
Trypanosoma cruzi = assay: Antitrypanosomal activity against Trypanosoma cruzi Tulahuen intracellular amastigote harboring LacZ infected in human U937 cells after 72 hrs by CPRG/Nonidet reagent based spectrophotometric method; format: functional, cell-based; details: U-937, 72 h
Method in brief: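 U-937 cells at 2.5 × 10^5 cells/mL in RPMI-1640 with 10% serum and 0.1 µg/mL PMA were infected with β-galactosidase-transfected Tulahuen epimastigotes at 5 parasites per cell. Infected cells were exposed to 50, 12.5, 3.125 and 0.78 µg/mL for 72 h. CPRG (100 uM) and 0.1% Nonidet P-40 were added for 3 h, read at 570 nm. EC50 by Probit. Triplicate, at least two experiments; benznidazole as reference.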

Cryptococcus neoformans [20] = assay: Growth inhibition of Cryptococcus neoformans ATCC 32264 at 15.62 ug/ml incubated for 48 hrs under dark condition by broth microdilution method relative to control; format: functional; details: ATCC 32264, 48 h, read-out: GI; method in brief: as §1
Escherichia coli = assay: Antibacterial activity against Escherichia coli ATCC 25922 after 24 hrs by resazurin dye based microdilution assay; format: functional; details: ATCC 25922, 24 h; method in brief: as §3
Staphylococcus aureus [21] = assay: Antibacterial activity against methicillin-resistant Staphylococcus aureus ATCC 43300 after 24 hrs by resazurin dye based microdilution assay; format: functional; details: ATCC 43300, 24 h
Method in brief: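 Broth microdilution in Mueller Hinton broth, inoculum 5 × 10^5 – 8 × 10^5. Compound stocks diluted in MHB with 5% DMSO and 0.1% Tween 80. Incubation 24 h at 35-37 °C. MIC is the lowest concentration with visible growth inhibition and/or by resazurin (1 mg/mL) read-out. Gentamicin as control. Run in duplicate, replicated at least three times.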

Compound	inhibition of growth at 15.62 µg/mL (Candida albicans [1]) [%]	MIC50 (Cryptococcus neoformans [2]) [mg/L]	MIC80 (Cryptococcus neoformans [2]) [mg/L]	MIC (Staphylococcus aureus [3]) [mg/L]	inhibition of growth at 3.4 µg/mL (Candida albicans [4]) [%]	inhibition of growth at 31.25 µg/mL (Cryptococcus neoformans [5]) [%]	EC50 (Plasmodium falciparum) [mg/L]	MIC (Pseudomonas aeruginosa) [mg/L]	inhibition of growth at 62.5 µg/mL (Candida albicans [6]) [%]	inhibition of growth at 31.25 µg/mL (Candida albicans [7]) [%]	inhibition of growth at 250 µg/mL (Candida albicans [8]) [%]	inhibition of growth at 125 µg/mL (Candida albicans [9]) [%]	LC50 (U-937) [mg/L]	MIC (Klebsiella pneumoniae [10]) [mg/L]	inhibition of growth at 250 µg/mL (Cryptococcus neoformans [11]) [%]	inhibition of growth at 7.8 µg/mL (Cryptococcus neoformans [12]) [%]	EC50 (Leishmania panamensis) [mg/L]	inhibition of growth at 7.8 µg/mL (Candida albicans [13]) [%]	MIC (Staphylococcus aureus [14]) [mg/L]	inhibition of growth at 62.5 µg/mL (Cryptococcus neoformans [15]) [%]	also measured
CC(=O)N1N=C(c2ccc(Br)cc2)CC1c1cccc(Nc2ccnc3cc(Cl)ccc23)c1 (stereo not given)	15	250 (≈ 481 µM)	≥ 250	> 1000	13.7	19.6	50.1 (≈ 96.3 µM)	> 1000	19.1	15.7	29.9	27.9	10.2 (≈ 19.6 µM)	> 1000	71.2	16.9	3.66 (≈ 7.04 µM)	13.9	> 1000	23.6	inhibition of growth at 125 µg/mL (Cryptococcus neoformans [16]): 48.4%; MIC50 (Candida albicans [17]): ≥ 250 mg/L; MIC80 (Candida albicans [17]): ≥ 250 mg/L; MIC (Neisseria gonorrhoeae): > 1000 mg/L; MIC (Klebsiella pneumoniae [18]): > 1000 mg/L; inhibition of growth at 3.4 µg/mL (Cryptococcus neoformans [19]): 15.4%; EC50 (Trypanosoma cruzi): 3.7 mg/L (≈ 7.12 µM); inhibition of growth at 15.62 µg/mL (Cryptococcus neoformans [20]): 18.3%; MIC (Escherichia coli): > 1000 mg/L; MIC (Staphylococcus aureus [21]): > 1000 mg/L
Cc1ccc(C2=NN(c3ccc(Cl)cc3)C(c3cccc(Nc4ccnc5cc(Cl)ccc45)c3)C2)cc1 (stereo not given)	7.27	≥ 250	≥ 250	> 1000	0	10.9	13.7 (≈ 26.2 µM)	> 1000	13.1	8.37	36.5	16.2	> 200	> 1000	22.8	6.57	49.4 (≈ 94.4 µM)	5.67	> 1000	12.9	inhibition of growth at 125 µg/mL (Cryptococcus neoformans [16]): 15.9%; MIC50 (Candida albicans [17]): ≥ 250 mg/L; MIC80 (Candida albicans [17]): ≥ 250 mg/L; MIC (Neisseria gonorrhoeae): > 1000 mg/L; MIC (Klebsiella pneumoniae [18]): > 1000 mg/L; inhibition of growth at 3.4 µg/mL (Cryptococcus neoformans [19]): 0%; EC50 (Trypanosoma cruzi): 21.9 mg/L (≈ 41.9 µM); inhibition of growth at 15.62 µg/mL (Cryptococcus neoformans [20]): 6.99%; MIC (Escherichia coli): > 1000 mg/L; MIC (Staphylococcus aureus [21]): > 1000 mg/L
Clc1cc(Cl)cc(N2N=C(c3ccc(Br)cc3)CC2c2cccc(Nc3ccnc4cc(Cl)ccc34)c2)c1 (stereo not given)	1.92	≥ 250	≥ 250	> 1000	0	0	14.4 (≈ 23.1 µM)	> 1000	4.45	2.07	13.7	7.23	> 200	> 1000	13.3	0	2.77 (≈ 4.45 µM)	1.43	> 1000	0	inhibition of growth at 125 µg/mL (Cryptococcus neoformans [16]): 0%; MIC50 (Candida albicans [17]): ≥ 250 mg/L; MIC80 (Candida albicans [17]): ≥ 250 mg/L; MIC (Neisseria gonorrhoeae): > 1000 mg/L; MIC (Klebsiella pneumoniae [18]): > 1000 mg/L; inhibition of growth at 3.4 µg/mL (Cryptococcus neoformans [19]): 0%; EC50 (Trypanosoma cruzi): 28.3 mg/L (≈ 45.4 µM); inhibition of growth at 15.62 µg/mL (Cryptococcus neoformans [20]): 0%; MIC (Escherichia coli): > 1000 mg/L; MIC (Staphylococcus aureus [21]): > 1000 mg/L
